In publication PMC4465584 (Journal of medicinal chemistry, 2015):

Experiments:
WNV = WNV subgenomic replicon assay; format: cell-based, West Nile virus; settings: for inhibition against WNV relative to DENV: 10 μM, comparison of replicon assays
[1] = system: DENV replicon-containing cells; assay: Cell viability assay; format: cell-based, baby hamster; settings: single concentration 10 μM, 3 days, DENV replicon BHK cells
[2] = system: WNV replicon-containing cells; assay: Cell viability assay; format: cell-based, baby hamster; settings: for cytotoxicity: 10 μM, replicon cells
DENV = DENV subgenomic replicon assay; format: cell-based, Dengue virus; settings: for DENV Inhibition %: single concentration 10 μM, 3 days, BHK replicon cells; for activity against DENV relative to WNV: 10 μM, comparison of replicon assays
DNV3MTase = DNV3MTase (Dengue virus type 3, UniProt P27915); assay: SAM binding inhibition; parameters: species or system DENV3; settings: 20 μM compound, 580 nM biotinylated DNV3MTase, 425 nM 3H-SAM
DNV3MTase, sequence (P27915 2492-2753): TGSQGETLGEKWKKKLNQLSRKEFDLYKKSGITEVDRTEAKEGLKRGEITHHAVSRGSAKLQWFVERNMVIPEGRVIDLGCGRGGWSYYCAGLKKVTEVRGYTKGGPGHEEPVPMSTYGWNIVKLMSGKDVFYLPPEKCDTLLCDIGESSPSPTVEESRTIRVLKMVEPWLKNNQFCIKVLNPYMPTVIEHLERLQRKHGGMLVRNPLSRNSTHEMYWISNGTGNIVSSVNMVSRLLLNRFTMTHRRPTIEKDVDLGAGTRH
Method in brief: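 DENV3 MTase from E. coli, refolded from urea on Ni-NTA and cleaved with 3C protease, then NHS-biotinylated (13:1 biotin:protein). Test compound, SAM or sinefungin preincubated 20 min at 23°C. Then 1.65 μCi ³H-SAM, 15 min. Centrifuged; SPA counts read.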

HIV-1 [3] = assay: HIV-1 antiviral assay; format: cell-based; settings: data not shown
HIV-1 [4] = settings: read-out: EC50 against HIV-1; as reported previously ref 23; cited from earlier work

Cc1cn([C@H]2C[C@H](N3C(=O)CSC3c3c4ccccc4cc4ccccc34)[C@@H](CO[Si](C)(C)C(C)(C)C)O2)c(=O)[nH]c1=O (stereo partly drawn) [13c]
inhibition against WNV relative to DENV (WNV): substantially higher inhibition against WNV than DENV

3′-azidothymidine [4, AZT, reference compound]
DENV Viability % [1]: 89% | WNV Viability % ([2]; single concentration 10 μM, 3 days, WNV replicon BHK cells): 83% | DENV Inhibition % (DENV): 0% | WNV Inhibition % (WNV; single concentration 10 μM, 3 days, BHK replicon cells): 0%

CCOCOC[C@H]1O[C@@H](n2cc(C)c(=O)[nH]c2=O)C[C@@H]1n1nncc1-c1ccc2cc(OC)ccc2c1 [compound 26, 1-((2R,4S,5S)-5-((Ethoxymethoxy)methyl)-4-(5-(6-methoxynaphthalen-2-yl)-1H-1,2,3-triazol-1-yl)tetrahydrofuran-2-yl)-5-methylpyrimidine-2,4(1H,3H)-dione]
DENV Inhibition % (DENV): did not yield appreciable antiviral activity

Cc1cn([C@H]2C[C@H](NC(=O)NC34CC5CC(CC(C5)C3)C4)[C@@H](CO[Si](C)(C)C(C)(C)C)O2)c(=O)[nH]c1=O [19c]
inhibition against WNV relative to DENV (WNV): substantially higher inhibition against WNV than DENV

Cc1ccc(S(=O)(=O)NC(=O)N[C@H]2C[C@H](n3cc(C)c(=O)[nH]c3=O)O[C@@H]2CO[Si](C)(C)C(C)(C)C)cc1 [21a, N-(((2S,3S,5R)-2-(((tert-Butyldimethylsilyl)oxy)methyl)-5-(5-meth-yl-2,4-dioxo-3,4-dihydropyrimidin-1(2H)-yl)tetrahydrofuran-3-yl)-carbamoyl)-4-methylbenzenesulfonamide]
activity against DENV relative to WNV (DENV): considerably more active against DENV than WNV

Nc1ncnc2c1ncn2[C@@H]1O[C@H](C[C@@H](N)CC[C@H](N)C(=O)O)[C@@H](O)[C@H]1O [SIN, sinefungin]
Inhibition of the [3H]-SAM-MTase complex formation (DNV3MTase): same level of reduction

C[S+](CC[C@H](N)C(=O)[O-])C[C@H]1O[C@@H](n2cnc3c(N)ncnc32)[C@H](O)[C@@H]1O (stereo partly drawn) [SAM, S-adenosyl-L-methionine]
Inhibition of the [3H]-SAM-MTase complex formation (DNV3MTase): same level of reduction

Cc1cn([C@H]2C[C@H](N3C(=O)CSC3c3ccc4[nH]ccc4c3)[C@@H](CO[Si](C)(C)C(C)(C)C)O2)c(=O)[nH]c1=O (stereo partly drawn) [13b]
inhibition against WNV relative to DENV (WNV): substantially higher inhibition against WNV than DENV

Cc1cn([C@H]2C[C@H](NC(=O)c3ccc(N4CCOCC4)cc3)[C@@H](CO[Si](C)(C)C(C)(C)C)O2)c(=O)[nH]c1=O [15h]
activity against DENV relative to WNV (DENV): considerably more active against DENV than WNV

COc1ccc2cc(-c3cnnn3[C@H]3C[C@H](n4cc(C)c(=O)[nH]c4=O)O[C@@H]3CO[Si](c3ccccc3)(c3ccccc3)C(C)(C)C)ccc2c1 [compound 23]
cytotoxicity [2]: significant cytotoxicity

Cc1cn([C@H]2C[C@H](NC(=O)Nc3cccc4ccccc34)[C@@H](CO[Si](C)(C)C(C)(C)C)O2)c(=O)[nH]c1=O [19b]
activity against DENV relative to WNV (DENV): considerably more active against DENV than WNV

COc1ccc2cc(-c3cnnn3[C@H]3C[C@H](n4cc(C)c(=O)[nH]c4=O)O[C@@H]3CO[Si](C(C)C)(C(C)C)C(C)C)ccc2c1 [compound 22]
cytotoxicity [2]: significant cytotoxicity

Cc1cn([C@H]2C[C@H](NC(=O)c3c[nH]c4ccccc34)[C@@H](CO[Si](C)(C)C(C)(C)C)O2)c(=O)[nH]c1=O [15f]
activity against DENV relative to WNV (DENV): considerably more active against DENV than WNV

COc1ccc2cc(-c3cnnn3[C@H]3C[C@H](n4cc(C)c(=O)[nH]c4=O)O[C@@H]3COC(C)=O)ccc2c1 [compound 24, ((2S,3S,5R)-3-(5-(6-Methoxynaphthalen-2-yl)-1H-1,2,3-triazol-1-yl)-5-(5-methyl-2,4-dioxo-3,4-dihydropyrimidin-1(2H)-yl)tetrahydrofuran-2-yl)methyl acetate]
DENV Inhibition % (DENV): did not yield appreciable antiviral activity

COC[C@H]1O[C@@H](n2cc(C)c(=O)n(C)c2=O)C[C@@H]1n1nncc1-c1ccc2cc(OC)ccc2c1 [compound 25, 1-((2R,4S,5S)-5-(Methoxymethyl)-4-(5-(6-methoxynaphthalen-2-yl)-1H-1,2,3-triazol-1-yl)tetrahydrofuran-2-yl)-3,5-dimethylpyrimidine-2,4(1H,3H)-dione]
DENV Inhibition % (DENV): did not yield appreciable antiviral activity

Cc1cn([C@H]2C[C@H](NC(=O)Nc3ccccc3)[C@@H](CO[Si](C)(C)C(C)(C)C)O2)c(=O)[nH]c1=O [19a]
activity against DENV relative to WNV (DENV): considerably more active against DENV than WNV

COc1ccc2cc(-c3cnnn3[C@H]3C[C@H](n4cc(C)c(=O)[nH]c4=O)O[C@@H]3CO[Si](C)(C)C(C)(C)C)ccc2c1 [11a]
anti-HIV-1 activity (HIV-1 [3]): no appreciable anti-HIV-1 activity | DENV Inhibition % (DENV): inhibited both viruses almost completely

COc1ccc2cc(-c3cnnn3[C@H]3C[C@H](n4cc(C)c(=O)[nH]c4=O)O[C@@H]3COC3CCCCO3)ccc2c1 (stereo partly drawn) [compound 27, 1-((2R,4S,5S)-4-(5-(6-Methoxynaphthalen-2-yl)-1H-1,2,3-triazol-1-yl)-5-(((tetrahydro-2H-pyran-2-yl)oxy)methyl)-tetrahydrofuran-2-yl)-5-methylpyrimidine-2,4(1H,3H)-dione]
DENV Inhibition % (DENV): did not yield appreciable antiviral activity

COc1ccc2cc(-c3cnnn3[C@H]3C[C@H](n4cc(C)c(=O)[nH]c4=O)O[C@@H]3CO)ccc2c1 [10a, 1-((2R,4S,5S)-5-(Hydroxymethyl)-4-(5-(6-methoxynaphthalen-2-yl)-1H-1,2,3-triazol-1-yl)tetrahydrofuran-2-yl)-5-methylpyrimidine-2,4(1H,3H)-dione]
DENV Inhibition % (DENV): did not show any inhibition | EC50 (HIV-1 [4]): 67 nM
